Data reported in ChEMBL document CHEMBL4732169, “Design and synthesis of mycobacterial pks13 inhibitors: Conformationally rigid tetracyclic molecules” (Eur J Med Chem, 2021).
Values after ≈ are worked out from the molar mass of the structure shown.

How the values were obtained:
Assay type in all cases: functional
[1] = test system: Mycobacterium tuberculosis; assay: Antitubercular activity against multi drug resistance Mycobacterium tuberculosis V2475 by MABA assay
Procedure, shortened: (§1)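 Microplate alamar blue assay (MABA) against each Mtb strain, either H37Rv or a clinical isolate (drug-susceptible, MDR or XDR). MIC taken as the lowest concentration giving at least 90% reduction of the bacterial growth signal. Each value is the average of three individual measurements.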

[2] = test system: Mycobacterium tuberculosis; assay: Antitubercular activity against isoniazid/rifampin resistance Mycobacterium tuberculosis KZN494 by MABA assay; procedure, shortened: as §1
[3] = test system: Mycobacterium tuberculosis; assay: Antitubercular activity against extensively drug resistance Mycobacterium tuberculosis R506 XDR by MABA; procedure, shortened: as §1
[4] = test system: Mycobacterium tuberculosis; assay: Antitubercular activity against isoniazid/rifampin/levofloxacin/ofloxacin/kanamycin extensively drug resistance Mycobacterium tuberculosis TF274 XDR by MABA assay; procedure, shortened: as §1

Compound	MIC=<90 [1]	MIC=<90 [2]	MIC=<90 [3]	MIC=<90 [4]
O=c1[nH]c2cc(O)ccc2c2oc3ccc(O)c(CN4CCCCC4)c3c12	0.0625 µg/mL (≈ 0.172 µM)	0.0313 µg/mL (≈ 0.0859 µM)	0.0156 µg/mL (≈ 0.0428 µM)	0.0156 µg/mL (≈ 0.0428 µM)
NNC(=O)c1ccncc1 [ISONIAZID]	16 µg/mL (≈ 117 µM)	16 µg/mL (≈ 117 µM)	8 µg/mL (≈ 58.3 µM)	8 µg/mL (≈ 58.3 µM)
NC[C@H]1O[C@H](O[C@H]2[C@H](O)[C@@H](O[C@H]3O[C@H](CO)[C@@H](O)[C@H](N)[C@H]3O)[C@H](N)C[C@@H]2N)[C@H](O)[C@@H](O)[C@@H]1O [KANAMYCIN]	2 µg/mL (≈ 4.13 µM)	2 µg/mL (≈ 4.13 µM)	>128 µg/mL	>128 µg/mL
C[C@H]1COc2c(N3CCN(C)CC3)c(F)cc3c(=O)c(C(=O)O)cn1c23.C[C@H]1COc2c(N3CCN(C)CC3)c(F)cc3c(=O)c(C(=O)O)cn1c23.O [LEVOFLOXACIN]			2 µg/mL	1 µg/mL
CC1COc2c(N3CCN(C)CC3)c(F)cc3c(=O)c(C(=O)O)cn1c23 (configuration not stated) [OFLOXACIN]	0.5 µg/mL (≈ 1.38 µM)	0.5 µg/mL (≈ 1.38 µM)	4 µg/mL (≈ 11.1 µM)	8 µg/mL (≈ 22.1 µM)
CO[C@H]1/C=C/O[C@@]2(C)Oc3c(C)c(O)c4c(O)c(c(/C=N/N5CCN(C)CC5)c(O)c4c3C2=O)NC(=O)/C(C)=C\C=C\[C@H](C)[C@H](O)[C@@H](C)[C@@H](O)[C@@H](C)[C@H](OC(C)=O)[C@@H]1C [RIFAMPIN]	4 µg/mL (≈ 4.86 µM)	128 µg/mL (≈ 156 µM)	>128 µg/mL	>128 µg/mL
